Measured values published in article PMC7686114 (Bioorganic chemistry, 2020).
Entries after “also recorded” stand apart in the source; their conditions may differ. Like-named read-outs stand apart in the source and are kept apart here.

How the values were obtained:
human recombinant PDE5 = human recombinant PDE5 (Homo sapiens, UniProt O76074); assay: PDE5 inhibition, IMAP fluorescence polarization assay; type: biochemical; details: for fold reduction in PDE5 inhibitory potency compared to compound 7: vs compound 7 (4-COOH, 4-chlorophenyl)
COX-2 = target: T1, COX-2 (Ovis aries, UniProt P79208); assay: COX-2 colorimetric assay; type: biochemical, ovine
T1 sequence (P79208 17-603): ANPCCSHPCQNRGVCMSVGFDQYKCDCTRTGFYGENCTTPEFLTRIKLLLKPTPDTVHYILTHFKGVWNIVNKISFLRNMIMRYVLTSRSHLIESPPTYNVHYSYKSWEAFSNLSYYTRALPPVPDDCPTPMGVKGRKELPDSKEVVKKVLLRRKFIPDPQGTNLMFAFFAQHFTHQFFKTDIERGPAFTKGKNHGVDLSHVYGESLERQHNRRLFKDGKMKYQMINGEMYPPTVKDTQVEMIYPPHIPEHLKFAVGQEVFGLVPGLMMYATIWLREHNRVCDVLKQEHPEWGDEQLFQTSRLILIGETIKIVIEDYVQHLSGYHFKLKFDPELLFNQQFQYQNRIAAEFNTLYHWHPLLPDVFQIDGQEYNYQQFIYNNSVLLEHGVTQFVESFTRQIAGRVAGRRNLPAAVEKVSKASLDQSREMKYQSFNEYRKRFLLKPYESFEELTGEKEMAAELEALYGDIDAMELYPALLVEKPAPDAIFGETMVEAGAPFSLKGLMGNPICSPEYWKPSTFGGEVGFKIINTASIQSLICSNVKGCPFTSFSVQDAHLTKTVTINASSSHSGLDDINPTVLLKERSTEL
How it was run: (§1)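 Ovine COX-1 or COX-2 was diluted with hemin in 0.1 M Tris-HCl, pH 8. Test compound or vehicle was preincubated with enzyme for 5 min at 25°C. Colorimetric substrate was added, then arachidonic acid, and the reaction ran 5 min more at 25°C. Activity was read as substrate absorbance at 590 nm.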

COX-1 = target: T2, COX-1 (Ovis aries, UniProt P05979); assay: COX-1 colorimetric assay; type: biochemical, ovine; details: screening concentration 100 μM
T2 sequence (P05979 25-600): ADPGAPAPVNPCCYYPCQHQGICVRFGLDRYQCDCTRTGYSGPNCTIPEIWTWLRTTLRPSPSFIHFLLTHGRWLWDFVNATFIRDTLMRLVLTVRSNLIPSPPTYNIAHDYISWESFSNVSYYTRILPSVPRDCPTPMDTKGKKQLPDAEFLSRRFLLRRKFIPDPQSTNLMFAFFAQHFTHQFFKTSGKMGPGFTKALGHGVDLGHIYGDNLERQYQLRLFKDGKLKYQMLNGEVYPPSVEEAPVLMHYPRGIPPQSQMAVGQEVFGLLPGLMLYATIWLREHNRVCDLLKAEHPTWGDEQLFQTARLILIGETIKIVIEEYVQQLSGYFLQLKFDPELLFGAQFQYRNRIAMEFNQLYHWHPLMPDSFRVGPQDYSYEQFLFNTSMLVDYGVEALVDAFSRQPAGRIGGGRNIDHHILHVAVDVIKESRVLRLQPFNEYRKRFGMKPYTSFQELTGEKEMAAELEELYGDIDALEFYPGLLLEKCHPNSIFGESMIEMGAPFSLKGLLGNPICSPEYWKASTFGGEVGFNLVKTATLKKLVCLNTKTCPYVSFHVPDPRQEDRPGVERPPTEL
How it was run: as §1

PDE7A = PDE7A (Homo sapiens, UniProt Q13946); assay: PDE isoform selectivity, IMAP FP assay; type: biochemical; details: read-out: % inhibition at 50 μM, PDE7A (cAMP)
How it was run: (§2)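 Recombinant PDE enzymes were used at concentrations set empirically to give EC80 activity, in 10 mM Tris-HCl pH 7.4, 10 mM MgCl2, 0.1 mg/mL BSA. Test compound was preincubated with enzyme for 60 min at 30°C. TAMRA-cGMP (ex530/em590) or FAM-cAMP (ex485/em530), 50 nmol/L final, was then added for 30 min at 30°C. IMAP binding reagent followed for 10 min at 30°C, and fluorescence polarization was read.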

PDE8A = PDE8A (Homo sapiens, UniProt O60658); assay: PDE isoform selectivity, IMAP FP assay; type: biochemical; details: read-out: % inhibition at 50 μM, PDE8A (cAMP)
How it was run: as §2

[1] = system: all other PDE isozymes, including PDE6 and PDE11; assay: PDE isozyme selectivity panel; type: biochemical, human; details: concentrations up to 50 μM
PDE2A = PDE2A (Homo sapiens, UniProt O00408); assay: PDE isoform selectivity, IMAP FP assay; type: biochemical
PDE10A = PDE10A (Homo sapiens, UniProt Q9Y233); assay: PDE isoform selectivity, IMAP FP assay; type: biochemical
How it was run: as §2

PDE4B2 = PDE4B2 (Homo sapiens, UniProt Q07343); assay: PDE isoform selectivity, IMAP FP assay; type: biochemical; details: read-out: % inhibition at 50 μM, PDE4B2 (cAMP)
How it was run: as §2

PDE9A = PDE9A (Homo sapiens, UniProt O76083); assay: PDE isoform selectivity, IMAP FP assay; type: biochemical; details: read-out: % inhibition at 50 μM, PDE9A (cGMP)
How it was run: as §2

PDE3A = PDE3A (Homo sapiens, UniProt Q14432); assay: PDE isoform selectivity, IMAP FP assay; type: biochemical
How it was run: as §2

PDE11A = PDE11A (Homo sapiens, UniProt Q9HCR9); assay: PDE isoform selectivity, IMAP FP assay; type: biochemical
How it was run: as §2

[2] = system: intracellular cGMP levels in HEK293 cells; assay: Luciferase cGMP biosensor assay; type: cell-based, human
How it was run: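 HEK293 cells stably expressing a GloSensor cGMP-40F construct (human PDE5A GAF-A fused to firefly luciferase) were G418-selected. Cells were seeded at 6×10⁴/well and attached overnight in DMEM + 10% FBS at 37°C, 5% CO2. They were preincubated at room temperature in CO2-independent medium with 10% FBS and 5 mmol/L luciferin. 50 μM sodium nitroprusside was added together with test compound, and luminescence was read every minute for 1 h.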

PDE1A = PDE1A (Homo sapiens, UniProt P54750); assay: PDE isoform selectivity, IMAP FP assay; type: biochemical
How it was run: as §2

PDE6C = PDE6C (Homo sapiens, UniProt P51160); assay: PDE isoform selectivity, IMAP FP assay; type: biochemical; details: read-out: % inhibition at 50 μM, PDE6C (cGMP)
How it was run: as §2

PDE3B = PDE3B (Homo sapiens, UniProt Q13370); assay: PDE isoform selectivity, IMAP FP assay; type: biochemical
How it was run: as §2

[3] = read-out: PDE5 % inh at 50 (μM)

PDE3B, sequence (Q13370 whole entry, canonical isoform): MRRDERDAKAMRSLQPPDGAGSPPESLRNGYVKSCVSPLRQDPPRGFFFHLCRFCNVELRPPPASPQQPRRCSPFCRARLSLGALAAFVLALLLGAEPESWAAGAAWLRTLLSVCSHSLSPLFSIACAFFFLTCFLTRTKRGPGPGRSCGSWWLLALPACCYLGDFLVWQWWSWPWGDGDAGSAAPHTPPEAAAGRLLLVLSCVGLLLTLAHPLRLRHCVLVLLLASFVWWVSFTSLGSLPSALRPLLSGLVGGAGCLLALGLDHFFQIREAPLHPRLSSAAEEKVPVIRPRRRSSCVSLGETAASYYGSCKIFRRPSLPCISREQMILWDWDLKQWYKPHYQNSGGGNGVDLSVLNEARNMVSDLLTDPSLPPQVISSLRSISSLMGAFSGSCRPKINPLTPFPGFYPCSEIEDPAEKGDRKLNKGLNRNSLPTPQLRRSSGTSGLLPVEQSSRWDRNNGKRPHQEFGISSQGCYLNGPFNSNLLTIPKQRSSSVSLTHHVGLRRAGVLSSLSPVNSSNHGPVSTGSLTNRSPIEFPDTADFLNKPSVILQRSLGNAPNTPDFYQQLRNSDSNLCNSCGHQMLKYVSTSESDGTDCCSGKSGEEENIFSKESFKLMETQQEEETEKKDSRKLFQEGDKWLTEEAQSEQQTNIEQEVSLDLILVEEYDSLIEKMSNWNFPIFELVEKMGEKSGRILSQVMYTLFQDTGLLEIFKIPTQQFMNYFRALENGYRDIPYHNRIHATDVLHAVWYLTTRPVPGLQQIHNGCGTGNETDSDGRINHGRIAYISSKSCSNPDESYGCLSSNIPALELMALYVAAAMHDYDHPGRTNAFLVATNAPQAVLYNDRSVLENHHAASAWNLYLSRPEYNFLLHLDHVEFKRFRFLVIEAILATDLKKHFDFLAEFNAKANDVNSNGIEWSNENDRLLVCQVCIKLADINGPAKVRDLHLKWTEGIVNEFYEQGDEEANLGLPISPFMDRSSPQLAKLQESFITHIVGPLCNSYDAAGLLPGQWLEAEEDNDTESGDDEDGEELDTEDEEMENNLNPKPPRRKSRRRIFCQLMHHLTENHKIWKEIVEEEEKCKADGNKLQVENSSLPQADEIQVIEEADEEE
PDE3A, sequence (Q14432 whole entry, canonical isoform): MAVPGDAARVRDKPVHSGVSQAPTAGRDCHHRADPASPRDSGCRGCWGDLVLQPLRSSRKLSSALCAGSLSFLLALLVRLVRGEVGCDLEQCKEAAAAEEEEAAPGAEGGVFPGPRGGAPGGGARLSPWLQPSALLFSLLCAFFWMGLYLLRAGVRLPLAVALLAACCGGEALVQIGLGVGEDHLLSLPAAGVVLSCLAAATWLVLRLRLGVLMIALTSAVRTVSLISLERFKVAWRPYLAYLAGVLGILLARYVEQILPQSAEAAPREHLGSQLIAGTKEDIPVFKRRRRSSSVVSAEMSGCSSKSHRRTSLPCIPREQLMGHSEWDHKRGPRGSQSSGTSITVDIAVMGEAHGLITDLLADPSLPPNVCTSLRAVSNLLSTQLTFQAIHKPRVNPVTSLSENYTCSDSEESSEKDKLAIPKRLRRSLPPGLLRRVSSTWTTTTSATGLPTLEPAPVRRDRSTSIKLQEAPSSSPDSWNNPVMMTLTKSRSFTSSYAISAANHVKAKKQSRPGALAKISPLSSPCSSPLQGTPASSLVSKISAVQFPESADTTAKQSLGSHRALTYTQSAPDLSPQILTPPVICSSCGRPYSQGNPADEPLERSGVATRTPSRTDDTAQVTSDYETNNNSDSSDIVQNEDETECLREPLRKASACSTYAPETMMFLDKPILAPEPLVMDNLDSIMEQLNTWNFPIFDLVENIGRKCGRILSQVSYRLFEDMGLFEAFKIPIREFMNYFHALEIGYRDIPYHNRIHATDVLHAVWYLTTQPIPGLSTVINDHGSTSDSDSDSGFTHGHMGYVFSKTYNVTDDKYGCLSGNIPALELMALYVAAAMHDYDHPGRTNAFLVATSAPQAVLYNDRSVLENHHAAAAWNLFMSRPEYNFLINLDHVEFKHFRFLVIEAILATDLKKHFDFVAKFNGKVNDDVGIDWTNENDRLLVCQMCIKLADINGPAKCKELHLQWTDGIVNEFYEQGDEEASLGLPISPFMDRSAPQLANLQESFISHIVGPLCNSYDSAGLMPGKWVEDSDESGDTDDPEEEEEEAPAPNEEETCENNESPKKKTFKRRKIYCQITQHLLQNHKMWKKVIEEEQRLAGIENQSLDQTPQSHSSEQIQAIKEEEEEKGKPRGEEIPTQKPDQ
PDE10A, sequence (Q9Y233 whole entry, canonical isoform): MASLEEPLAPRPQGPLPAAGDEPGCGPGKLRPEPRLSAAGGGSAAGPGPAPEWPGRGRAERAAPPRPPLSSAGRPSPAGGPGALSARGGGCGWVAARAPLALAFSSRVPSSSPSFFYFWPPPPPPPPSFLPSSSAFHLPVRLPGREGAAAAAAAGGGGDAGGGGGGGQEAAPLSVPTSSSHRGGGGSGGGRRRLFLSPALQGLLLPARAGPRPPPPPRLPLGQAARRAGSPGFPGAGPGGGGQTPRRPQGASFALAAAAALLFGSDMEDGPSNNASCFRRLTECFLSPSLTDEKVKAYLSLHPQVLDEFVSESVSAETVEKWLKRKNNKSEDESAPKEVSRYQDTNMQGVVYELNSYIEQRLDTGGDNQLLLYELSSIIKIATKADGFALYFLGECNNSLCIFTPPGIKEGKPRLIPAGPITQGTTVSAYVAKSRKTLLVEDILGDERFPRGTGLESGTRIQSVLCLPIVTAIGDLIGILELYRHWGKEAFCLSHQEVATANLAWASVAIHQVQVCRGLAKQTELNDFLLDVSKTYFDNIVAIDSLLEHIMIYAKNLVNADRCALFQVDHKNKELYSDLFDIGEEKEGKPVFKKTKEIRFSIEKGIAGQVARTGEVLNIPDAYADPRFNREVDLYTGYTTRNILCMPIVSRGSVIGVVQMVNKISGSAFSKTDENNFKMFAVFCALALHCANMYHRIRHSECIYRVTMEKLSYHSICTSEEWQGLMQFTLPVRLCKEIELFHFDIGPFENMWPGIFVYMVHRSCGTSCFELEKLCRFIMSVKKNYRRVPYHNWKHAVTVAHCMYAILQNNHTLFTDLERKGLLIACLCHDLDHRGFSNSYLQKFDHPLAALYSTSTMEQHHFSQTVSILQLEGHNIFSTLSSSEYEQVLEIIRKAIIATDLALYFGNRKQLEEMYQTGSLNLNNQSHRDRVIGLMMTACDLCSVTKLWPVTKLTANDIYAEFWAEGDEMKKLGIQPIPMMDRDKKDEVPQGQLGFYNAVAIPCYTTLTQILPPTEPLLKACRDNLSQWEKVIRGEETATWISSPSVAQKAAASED
PDE2A, sequence (O00408 whole entry, canonical isoform): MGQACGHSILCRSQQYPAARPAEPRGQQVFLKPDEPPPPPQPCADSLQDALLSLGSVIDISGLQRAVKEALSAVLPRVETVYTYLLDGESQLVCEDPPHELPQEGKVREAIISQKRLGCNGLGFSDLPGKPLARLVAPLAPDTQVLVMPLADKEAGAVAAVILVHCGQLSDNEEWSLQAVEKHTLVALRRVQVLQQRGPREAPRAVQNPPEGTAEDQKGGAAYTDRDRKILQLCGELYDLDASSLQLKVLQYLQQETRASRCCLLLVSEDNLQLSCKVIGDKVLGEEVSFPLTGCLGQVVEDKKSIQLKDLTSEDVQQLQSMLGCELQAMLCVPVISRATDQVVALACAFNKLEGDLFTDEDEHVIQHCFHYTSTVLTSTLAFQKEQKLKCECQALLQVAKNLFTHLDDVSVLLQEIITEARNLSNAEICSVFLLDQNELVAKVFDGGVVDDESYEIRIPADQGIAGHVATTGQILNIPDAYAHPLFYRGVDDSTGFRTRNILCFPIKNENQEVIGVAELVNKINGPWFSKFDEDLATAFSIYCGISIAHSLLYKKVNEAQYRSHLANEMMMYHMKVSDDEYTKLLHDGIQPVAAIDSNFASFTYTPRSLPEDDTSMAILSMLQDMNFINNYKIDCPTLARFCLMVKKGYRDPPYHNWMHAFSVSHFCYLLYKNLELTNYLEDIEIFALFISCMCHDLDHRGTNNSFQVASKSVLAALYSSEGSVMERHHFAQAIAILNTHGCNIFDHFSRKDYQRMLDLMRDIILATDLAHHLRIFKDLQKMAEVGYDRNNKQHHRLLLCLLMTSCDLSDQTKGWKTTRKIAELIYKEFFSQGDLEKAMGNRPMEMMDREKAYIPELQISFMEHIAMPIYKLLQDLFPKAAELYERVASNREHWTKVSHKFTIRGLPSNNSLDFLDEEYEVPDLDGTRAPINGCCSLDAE
PDE1A, sequence (P54750 whole entry, canonical isoform): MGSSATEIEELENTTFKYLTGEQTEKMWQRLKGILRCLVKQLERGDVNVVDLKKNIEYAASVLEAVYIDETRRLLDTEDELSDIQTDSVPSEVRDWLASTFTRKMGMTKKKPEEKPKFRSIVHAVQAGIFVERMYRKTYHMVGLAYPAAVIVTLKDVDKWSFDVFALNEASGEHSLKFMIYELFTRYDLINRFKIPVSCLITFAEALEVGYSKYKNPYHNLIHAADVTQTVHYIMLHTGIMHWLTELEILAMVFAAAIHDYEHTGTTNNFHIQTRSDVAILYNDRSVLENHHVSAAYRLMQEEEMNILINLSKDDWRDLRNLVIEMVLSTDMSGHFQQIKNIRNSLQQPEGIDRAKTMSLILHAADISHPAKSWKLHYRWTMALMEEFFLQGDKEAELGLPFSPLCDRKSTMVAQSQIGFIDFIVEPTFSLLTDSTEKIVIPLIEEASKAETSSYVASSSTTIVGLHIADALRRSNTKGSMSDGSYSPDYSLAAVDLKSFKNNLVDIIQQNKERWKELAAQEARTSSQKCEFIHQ

**Q.** With `CC(C)(C)C1=NN(c2ccc(S(=O)(=O)O)cc2)C(c2ccc(Cl)cc2)C1` (centres unmarked) [Compound 32, 4-(3-tert-Butyl-5-(4-chlorophenyl)-4,5-dihydro-1H-pyrazol-1-yl)benzenesulfonic acid] as the molecule, how does the IC50 (human recombinant PDE5) read?
**A.** The IC50 was 8.7 µM.

**Q.** What about the inhibition at 50 µM (human recombinant PDE5; [3]) of the same molecule?
**A.** Its inhibition at 50 µM is 85%.

**Q.** And the “fold reduction in PDE5 inhibitory potency compared to compound 7” value (human recombinant PDE5)?
**A.** The value was “about 2 fold”.

**Q.** What about the IC50 (COX-2) of the same molecule?
**A.** The IC50 was 85 µM.

**Q.** For `Cc1ccc(C2CC(C(C)(C)C)=NN2c2ccc(C(=O)O)cc2)cc1` (centres unmarked) [Compound 22, 4-(3-tert-Butyl-5-p-tolyl-4,5-dihydro-1H-pyrazol-1-yl)benzoic acid], which “fold improvement in PDE5 inhibitory activity compared to celecoxib” value (human recombinant PDE5; ratio of IC50 vs celecoxib) is on record?
**A.** Its value is 4 fold.

**Q.** What about the inhibition at 50 µM (human recombinant PDE5; [3]) of the same molecule?
**A.** The inhibition at 50 µM was 93%.

**Q.** And the “COX1 inhibition at 100 μM” value (COX-1)?
**A.** The value was “no COX inhibition”.

**Q.** What about the “COX2 inhibition at 100 μM” value (COX-2; screening concentration 100 μM) of the same molecule?
**A.** The value was “no COX inhibition”.

**Q.** Which results are given for `CC(C)(C)C1=NN(c2ccc(S(N)(=O)=O)cc2)C(c2ccc(Cl)cc2)C1` (centres unmarked) [Compound 33, 4-(3-tert-Butyl-5-(4-chlorophenyl)-4,5-dihydro-1H-pyrazol-1-yl)benzenesulfonamide]?
**A.** IC50 (human recombinant PDE5): 48.7 µM; inhibition at 50 µM (human recombinant PDE5; [3]): 57.5%; fold reduction in PDE5 inhibitory potency compared to compound 7 (human recombinant PDE5): about 15 fold; IC50 (COX-2): 34 µM

**Q.** How did the IC50 (human recombinant PDE5) turn out when `CC(C)(C)C1=NN(c2ccc(S(=O)(=O)O)cc2)C(c2ccc(F)cc2)C1` (centres unmarked) [Compound 31, 4-(3-tert-Butyl-5-(4-fluorophenyl)-4,5-dihydro-1H-pyrazol-1-yl) benzenesulfonic acid] was run?
**A.** Its IC50 is 9.3 µM.

**Q.** And the inhibition at 50 µM (human recombinant PDE5; [3])?
**A.** The inhibition at 50 µM was 80%.

**Q.** And the IC50 (COX-2)?
**A.** The IC50 was 80 µM.

**Q.** `CC(C)(C)C1=NN(c2ccc(C(=O)O)cc2)C(c2ccc(Cl)cc2Cl)C1` (centres unmarked) [Compound 11, 4-(3-(tert-Butyl)-5-(2,4-dichlorophenyl)-4,5-dihydro-1H-pyrazol-1-yl) benzoic acid] was tested. Which inhibition at 50 µM (PDE7A) did it give?
**A.** Its inhibition at 50 µM is 9.1%.

**Q.** What about the inhibition at 50 µM (PDE8A) of the same molecule?
**A.** Its inhibition at 50 µM is 4%.

**Q.** What about the “effect on activity of all other PDE isozymes” value [1] of the same molecule?
**A.** Its value is “without significantly affecting the activity”.

**Q.** What about the inhibition at 50 µM (PDE2A; read-out: % inhibition at 50 μM, PDE2A (cAMP)) of the same molecule?
**A.** The inhibition at 50 µM was 5.6%.

**Q.** And the inhibition at 50 µM (PDE2A; read-out: % inhibition at 50 μM, PDE2A (cGMP))?
**A.** Its inhibition at 50 µM is 19.9%.

**Q.** What about the IC50 (human recombinant PDE5) of the same molecule?
**A.** Its IC50 is 2.7 µM.

**Q.** What about the inhibition at 50 µM (human recombinant PDE5; read-out: % inhibition at 50 μM, PDE5A (cGMP)) of the same molecule?
**A.** Its inhibition at 50 µM is 97%.

**Q.** What about the inhibition at 50 µM (human recombinant PDE5; [3]) of the same molecule?
**A.** Its inhibition at 50 µM is 97%.

**Q.** What about the inhibition at 50 µM (PDE10A; read-out: % inhibition at 50 μM, PDE10A (cAMP)) of the same molecule?
**A.** Its inhibition at 50 µM is 3.6%.

**Q.** And the inhibition at 50 µM (PDE10A; read-out: % inhibition at 50 μM, PDE10A (cGMP))?
**A.** Its inhibition at 50 µM is 4.5%.

**Q.** And the inhibition at 50 µM (PDE4B2)?
**A.** Its inhibition at 50 µM is 1.6%.

**Q.** And the inhibition at 50 µM (PDE9A)?
**A.** Its inhibition at 50 µM is 10.7%.

**Q.** What about the inhibition at 50 µM (PDE3A; read-out: % inhibition at 50 μM, PDE3A (cAMP)) of the same molecule?
**A.** Its inhibition at 50 µM is 12.4%.

**Q.** And the inhibition at 50 µM (PDE3A; read-out: % inhibition at 50 μM, PDE3A (cGMP))?
**A.** The inhibition at 50 µM was 36.2%.

**Q.** What about the inhibition at 50 µM (PDE11A; read-out: % inhibition at 50 μM, PDE11A (cAMP)) of the same molecule?
**A.** Its inhibition at 50 µM is 0.9%.

**Q.** And the inhibition at 50 µM (PDE11A; read-out: % inhibition at 50 μM, PDE11A (cGMP))?
**A.** Its inhibition at 50 µM is 5.9%.

**Q.** And the “relative potency/efficacy in increasing intracellular cGMP levels” value ([2]; comparison among tadalafil, celecoxib, 11 and 19)?
**A.** Its value is “substantially higher efficacy; also recorded: higher cellular potency”.

**Q.** What about the “intracellular cGMP levels (luminescence), concentration dependence” value ([2]; pretreated with sodium nitroprusside) of the same molecule?
**A.** The value was “concentration-dependent increase”.

**Q.** What about the inhibition at 50 µM (PDE1A; read-out: % inhibition at 50 μM, PDE1A (cAMP)) of the same molecule?
**A.** The inhibition at 50 µM was 2.6%.

**Q.** And the inhibition at 50 µM (PDE1A; read-out: % inhibition at 50 μM, PDE1A (cGMP))?
**A.** Its inhibition at 50 µM is 22%.

**Q.** And the inhibition at 50 µM (PDE6C)?
**A.** Its inhibition at 50 µM is 16.2%.

**Q.** What about the inhibition at 50 µM (PDE3B; read-out: % inhibition at 50 μM, PDE3B (cAMP)) of the same molecule?
**A.** The inhibition at 50 µM was 6.7%.

**Q.** And the inhibition at 50 µM (PDE3B; read-out: % inhibition at 50 μM, PDE3B (cGMP))?
**A.** Its inhibition at 50 µM is 15.7%.
